Rows were chosen to be rich in hits. Some 1.5% of all compounds tested hit in one or more screens of this group.
SIRT5 inh: SIRT5 desuccinylase inhibitors, primary screen, biochemical, fluorescence imaging, single point, set 5; NAD-dependent protein deacylase sirtuin-5, mitochondrial (Homo sapiens), Q9NXA8; Purified SirT5, succinyl-peptide AMC, trypsin-coupled fluorescence; inhibition, % at 15 µM; 330,000 compounds, 1.1% hits; in the data active = inhibition above about 15%
ERp5 block: inhibitors of ERp5-driven insulin aggregation, primary screen, biochemical, turbidity, absorbance 650 nm, single point | 90 min | inhibition, % at 9.99 µM | AID 651711, 2012 | 350,000 compounds, 0.05% hits | Protein disulfide-isomerase A6 (Homo sapiens), Q15084;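 active = mean replicate inhibition above about 25%, with every replicate also reaching it, limit read from the data, passing the limit was not always enough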
PDI turbidity: inhibitors of human PDI, primary screen, biochemical, turbidity, single point, plate reader; PDI insulin aggregation turbidity, A650, 90 min; inhibition, % at 10 µM; Protein disulfide-isomerase (Homo sapiens), P07237; 350,000 compounds, 0.052% hits;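 active = mean inhibition across replicates of 30% or more, whatever share of single replicates reach that level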
Target sequence (P07237 whole entry, looked up): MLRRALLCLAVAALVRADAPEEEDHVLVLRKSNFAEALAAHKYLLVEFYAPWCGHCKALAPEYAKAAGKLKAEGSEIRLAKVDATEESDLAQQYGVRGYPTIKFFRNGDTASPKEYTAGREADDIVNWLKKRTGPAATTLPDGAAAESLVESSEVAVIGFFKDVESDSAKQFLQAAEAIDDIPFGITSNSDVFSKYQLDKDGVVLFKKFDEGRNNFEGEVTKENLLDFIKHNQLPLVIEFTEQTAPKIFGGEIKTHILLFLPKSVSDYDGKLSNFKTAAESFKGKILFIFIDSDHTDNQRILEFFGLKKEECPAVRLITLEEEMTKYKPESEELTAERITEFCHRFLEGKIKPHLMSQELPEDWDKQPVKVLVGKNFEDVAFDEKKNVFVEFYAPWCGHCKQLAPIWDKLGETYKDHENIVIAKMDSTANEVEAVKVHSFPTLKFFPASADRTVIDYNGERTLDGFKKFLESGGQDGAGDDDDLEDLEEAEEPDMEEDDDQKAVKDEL
GSIS activator: GLuc luminescence reporter in INS-1E cells, primary screen for activators of glucose-dependent secretion of insulin | activation, % at 16.6 µM | INS-1E GLuc reporter insulin secretion, 2-3 h | 370,000 compounds, 0.61% hits;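 active = lowest replicate activation of at least 40%, so every replicate reaches that level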
S100A4 MyoIIA: inhibitors of S100A4-myosin IIA peptide binding, primary screen, biochemical, fluorescence polarization, TAMRA-MyoIIA peptide; Protein S100-A4 (Homo sapiens), P26447; inhibition, % at 10.7 µM; 360,000 compounds, 0.14% hits;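 active = mean inhibition of at least 70% across replicates, with every replicate also reaching that level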
Target sequence (P26447 whole entry, looked up): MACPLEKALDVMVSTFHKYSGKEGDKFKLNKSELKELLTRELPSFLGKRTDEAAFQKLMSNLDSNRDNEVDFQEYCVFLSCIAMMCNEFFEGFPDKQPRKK
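Compound dosing: one dose per compound; test system: human S100A4 monomer with TAMRA-labelled myosin IIA peptide; probe or stimulus: TAMRA-labelled myosin IIA heavy-chain peptide probe, 5 nM; medium: HEPES buffer with Ca2+, pH 7.2; schedule: 5 min incubation before reading; benchmarks: neutral control DMSO, positive control TFP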
Hits are given with their value; n = inactive; x = no result given.

SMILES	SIRT5 inh	ERp5 block	PDI turbidity	GSIS activator	S100A4 MyoIIA
CCNc1nc(CC)nc2c1oc1ccccc12	x	x	n	81.3	x
CN(C)CCCNS(=O)(=O)c1ccc(NC2CCCCCC2)c([N+](=O)[O-])c1	29	n	n	n	n
C[C@H](CO)N1C[C@H](C)[C@H](CN(C)C(=O)Nc2ccc(C(F)(F)F)cc2)Oc2ncc(C#C[C@@H](C)O)cc2C1=O	n	n	x	n	n
Cc1cccc2nc(-c3ccco3)c(Nc3ccc4c(c3)OCO4)n12	n	n	n	n	n
CCNC(=O)C[C@@H]1CC[C@H]2[C@H](COc3ccc(NS(=O)(=O)c4ccccc4C)cc3C(=O)N2C)O1	n	n	x	n	n
Cc1cccc(OCC(=O)N/N=C/c2ccc3c(c2)OCO3)c1	n	n	n	n	n
O=C(NN1C(=O)C2C3C=CC(O3)C2C1=O)c1cccc(Br)c1 (stereo not drawn)	n	n	n	78	n
O=C(COC(=O)/C=C/c1ccc(S(=O)(=O)N2CCOCC2)cc1)NCc1ccccc1	n	n	n	n	n
COC(=O)[C@@H]1[C@H]2C[C@H]3c4[nH]c5ccccc5c4CCN3C[C@@H]2CC[C@@H]1O	n	n	n	n	n
C[C@@H]1CCCCO[C@@H](CN(C)C(=O)Nc2cccc3ccccc23)[C@H](C)CN([C@@H](C)CO)C(=O)c2cc(NC(=O)c3ccccc3)ccc2O1	17	n	x	n	n
COc1ccc(-c2cnnn2-c2ccc(NC(=O)c3ccco3)cc2)cc1OC	x	x	n	x	x
COc1cccc(CNC(=O)C[C@H]2CC[C@H]3[C@@H](COc4ccc(NS(=O)(=O)c5ccccc5F)cc4C(=O)N3C)O2)c1	n	n	x	n	n
Cc1noc(C)c1S(=O)(=O)N(C)C[C@H]1Oc2ccc(NC(=O)Nc3ccc(C(F)(F)F)cc3)cc2C(=O)N([C@H](C)CO)C[C@@H]1C	x	x	x	n	x
COc1cccc2c1C(=N)c1c(O)c3c(c(O)c1C2=O)CC(O)(C(C)=O)CC3OC1CC(N)C(O)C(C)O1 (stereo not drawn)	x	x	n	x	x
Cc1nc(NC(C)C)c2oc3ccccc3c2n1	x	x	n	x	x
COc1ccc(S(=O)(=O)Nc2ccc3c(c2)C(=O)N([C@@H](C)CO)C[C@H](C)[C@@H](CN(C)S(=O)(=O)c2cccs2)OCCCC[C@H](C)O3)cc1	n	n	x	n	n
O=C(C[C@H]1CC[C@H](NC(=O)NC2CCCC2)[C@@H](CO)O1)NCc1ccc(F)cc1	n	n	x	n	n
CCCCCCCCCCn1c2c(c(=N)c3c1CCC3)CCC2	x	x	n	339	x
CCN1[C@H](C(=O)NC2Cc3ccccc3C2)[C@@H](CO)[C@@H]2Cn3c(cccc3=O)[C@@H]21	n	n	x	n	n
COCCNC(=O)CCCn1c(=O)c2ccccc2n(Cc2ccccc2C#N)c1=O	n	n	n	54	n
C[C@H](CO)N1C[C@H](C)[C@@H](CN(C)C(=O)Nc2ccnc(N3CCOCC3)c2)OCc2cnnn2CCCC1=O	n	n	n	n	n
C[C@H](O)C#Cc1ccc2c(c1)O[C@H](CN(C)Cc1ccc(-c3ccccc3)cc1)[C@H](C)CN([C@@H](C)CO)S2(=O)=O	27	n	x	n	n
COc1cccc(NC(=O)CN(C)CC(=O)NCc2ccco2)c1	17	n	n	n	n
COC(=O)c1sc(NC(=O)/C=C/c2ccc(C)cc2)nc1C	x	x	n	67	x
CCN1C(=O)[C@H]2[C@@H](c3ccc(OC)cc3)N[C@]3(CCCN(Cc4cccn4C)C3=O)[C@H]2C1=O	n	n	n	n	n
SMILES	SIRT5 inh	ERp5 block	PDI turbidity	GSIS activator	S100A4 MyoIIA
Cc1noc(C)c1NC(=O)Nc1ccc2c(c1)CC(=O)N([C@@H](C)CO)C[C@@H](C)[C@@H](CN(C)Cc1ccc(C(=O)O)cc1)O2	n	n	x	n	n
CC(C)CC#Cc1ccc2c(c1)O[C@@H](CN(C)C(=O)Cc1ccccc1)[C@H](C)CN([C@H](C)CO)S2(=O)=O	n	n	x	n	n
OC(c1ccccc1)(c1ccccc1)C1CCN(CCCOc2cccc(OC(F)(F)F)c2)CC1	n	n	x	160	n
COCC(=O)N1[C@H](C#N)[C@@H](c2ccccc2-c2cccc(F)c2)[C@@H]1CO	n	n	x	n	n
CCN(CC)c1ccc(/C=N/N2CCN(Cc3ccc(C)cc3)CC2)c(O)c1	20	n	n	n	n
CCNc1nc(C)nc2c1oc1ccccc12	x	x	n	66.9	x
C[C@H](CO)N1C[C@H](C)[C@@H](CN(C)C(=O)NC2CCCCC2)Oc2c(NC(=O)Cn3cnnn3)cccc2C1=O	x	x	x	n	x
Cc1c(Cc2ccc3c(c2)OCO3)sc(NC(=O)c2ccccc2)c1C(N)=O	20	n	x	x	n
COCCNC(=O)C[C@@H]1CC[C@H]2[C@@H](COC[C@@H](O)CN2Cc2cccc(-c3ccncc3)c2)O1	n	n	x	n	n
COc1ccccc1-c1ccc2c(c1)O[C@@H](CN(C)Cc1ccc3c(c1)OCO3)[C@H](C)CN([C@@H](C)CO)S2(=O)=O	23	n	x	n	n
O=C(C1CCCCC1)N1CC(=O)N2[C@H](CO)[C@H](c3ccc(C#CCc4ccccc4)cc3)[C@@H]2C1	x	x	x	n	x
COc1ccc(C(=O)NCC(=O)OCC(=O)Nc2ccc(C)c(S(=O)(=O)N(C)C)c2)cc1OC	n	n	n	68	n
CCOc1cc(/C=N/NC(=O)CSc2cccc3cccnc23)ccc1O	n	n	n	66	n
CC(=O)N1CC2(C1)[C@@H](c1ccc(-c3ccc(C#N)cc3)cc1)[C@@H](CO)N2C(C)=O	n	n	x	n	n
COc1ccc(C#Cc2ccc([C@@H]3[C@H](CO)N4CCCCN(Cc5ccccc5F)C[C@@H]34)cc2)cc1	n	n	x	50	n
C/C=C/c1cnc2c(c1)C(=O)N([C@@H](C)CO)C[C@@H](C)[C@H](CN(C)S(=O)(=O)c1ccc(F)cc1)O2	n	n	x	n	n
CC(=O)Nc1ccc(C(=O)CCl)cc1	x	n	x	n	94
COc1ccc(OCC(=O)Nc2ccc3c(c2)CCC3)cc1	n	n	n	x	n
CCCNC(=O)c1nnsc1S(=O)c1ccc(Cl)cc1 (stereo not drawn)	n	n	n	115	n
COc1ccc(S(=O)(=O)N(C)C[C@@H]2OCCCC[C@H](C)Oc3ccc(NS(=O)(=O)c4ccc(Cl)cc4)cc3C(=O)N([C@H](C)CO)C[C@H]2C)cc1	n	n	x	n	n
Cc1nccn1-c1ncnc2sc3c(c12)CCCC3	x	x	n	67	x
COc1ccc(S(=O)(=O)N2CCc3ccccc3C2)cc1OC	n	n	n	63	n

Screening data: PubChem, Broad Institute
